CHRM5 antagonist – CHRM5 antagonism in calcium assay. P08912. CHO-hM5 cells, Fluo-8 calcium fluorescence, ACh EC80. inhibition, % at 3 µM. hit rate 0.59% among 360,000;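 active means inhibition above a per-plate cutoff, the mean of that plate's test compounds plus 3 SD, cut at about 27% in these data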;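 further: 0% = acetylcholine EC80 with DMSO and 100% = DMSO without agonist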
Target sequence (P08912 whole entry, looked up): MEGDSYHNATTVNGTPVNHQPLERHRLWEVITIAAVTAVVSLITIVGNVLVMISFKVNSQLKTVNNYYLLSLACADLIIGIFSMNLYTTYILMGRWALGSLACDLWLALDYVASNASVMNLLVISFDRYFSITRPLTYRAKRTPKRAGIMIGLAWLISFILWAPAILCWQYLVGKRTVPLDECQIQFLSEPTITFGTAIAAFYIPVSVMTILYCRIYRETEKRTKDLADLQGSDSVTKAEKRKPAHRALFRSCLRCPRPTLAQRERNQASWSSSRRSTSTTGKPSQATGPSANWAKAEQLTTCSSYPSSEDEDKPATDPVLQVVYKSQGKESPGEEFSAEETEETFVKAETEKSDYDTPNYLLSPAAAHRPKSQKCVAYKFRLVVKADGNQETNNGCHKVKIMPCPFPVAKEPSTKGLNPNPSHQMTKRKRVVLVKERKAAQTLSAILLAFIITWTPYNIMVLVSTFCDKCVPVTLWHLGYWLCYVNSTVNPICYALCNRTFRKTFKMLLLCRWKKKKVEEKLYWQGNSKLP
M5 ag – agonists of human muscarinic M5 receptor (CHRM5); hit rate 0.19% among 360,000; AID 624037; activation, % at 3 µM; CHO-K1 hM5 cells, Fluo-8 calcium fluorescence; 0% DMSO wells, 100% maximal acetylcholine response; P08912;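 active means activation above the run's mean over test compounds plus 3 SD, cut at about 23% in these data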;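 further: signal is peak over basal fluorescence ratio across the kinetic read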
CHRM5 PAM – positive allosteric modulators of human muscarinic M5 receptor; CHO-K1 hM5, Fluo-8 calcium, ACh EC20 PAM; 0% = ACh EC20, 100% = ACh EC100; activation, % at 3 µM; hit rate 0.3% among 360,000; AID 624038;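 active means activation above the run cutoff, the mean activation of all test compounds plus 3 SD, cut at about 18% in these data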
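system = human M5 receptor in CHO-K1 cells | compound = one concentration, 3 µM final (nominal) | schedule = Post-acetylcholine fluorescence recording 140 s | signal = Fluo-8 calcium dye fluorescence, kinetic read | benchmarks = low control EC20 acetylcholine (0%), high control EC100 acetylcholine (100%) | repeats = singlicate, one well per test compound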
M4 PAM – potentiates acetylcholine response at human M4 receptor | P08173 | CHO-K1 hM4/Gqi5, Fluo-8 calcium fluorescence, ACh EC20; 0% = ACh EC20, 100% = maximal ACh | activation, % at 3 µM | hit rate 0.4% among 360,000;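 active means activation above its plate's cutoff, the mean activation of sample wells plus 3 SD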
M4 ag – CHRM4 agonism in calcium assay; P08173; activation, % at 3 µM; CHO-K1 hM4/Gqi5, Fluo-8 calcium fluorescence; vehicle 0%, full acetylcholine response 100%; hit rate 0.14% among 360,000;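 active means activation above the run mean over all test wells plus 3 SD, cut at about 32% in these data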;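 further: peak over basal fluorescence ratio per well then scaled between controls; 0% = DMSO wells and 100% = acetylcholine at EC100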
CHRM4 antagonist – antagonists of human muscarinic M4 receptor (CHRM4). P08173. CHO-hM4 cells, ACh EC80, Fluo-8 calcium fluorescence. inhibition, % at 3 µM. hit rate 0.73% among 360,000. AID 624125;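 active means inhibition above its plate's cutoff, the mean inhibition of sample wells plus 3 SD, cut at about 27% in these data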;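 further: 0% = acetylcholine EC80 with DMSO and 100% = DMSO without agonist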
* = called active by the depositor; ! = repeats disagree. Hits are enriched below; roughly 1.8% of the tested compounds scored in any of these assays.

SMILES	CHRM5 antagonist	M5 ag	CHRM5 PAM	M4 PAM	M4 ag	CHRM4 antagonist
Cc1c(CCOC(=O)C23CC4CC(CC(C)(C4)C2)C3)sc[n+]1Cc1ccccc1	98*	-6	-23	-21	0	69*
Clc1ccccc1N=C1NN=C(c2cccs2)CS1	2	-3	4	-2	1	-8
O=C(/C(=C/c1ccc(Cl)cc1)c1nc2ccccc2[nH]1)c1cccs1	20	-6	-23	-16	4	66*
COc1ccc(N2C(=O)CC(Cc3ccccc3)C2=O)cc1 (stereo unspecified)	-2	-2	1	5	2	4
COC(=O)C1=C(C(=O)OC)[C@@H]2Nc3ccccc3[C@@]23C[C@@H](C(=O)OC)N(C(=O)c2cccs2)C3=N1	13	-2	3	25*	0	-13
C=CCN1C=C(C(C)=O)C(=O)CC1	2	0	-3	7	2	-18
Cc1cc(C)n(-c2ccc(C(=O)Nc3cccc([N+](=O)[O-])c3)cc2)n1	27*	0	-15	-9	12	4
Cc1c(N2C(=O)/C(=C/c3ccc(N(C)C)cc3)N(C)C2=S)c(=O)n(-c2ccccc2)n1C	20	34*	-18	-1	4	3
CCOC(=O)N1CCN(C(=O)CSc2nnc(-c3ccccc3OC)o2)CC1	-5	1	1	30*	0	10
COc1ccc(NC(=O)Nc2cccc([N+](=O)[O-])c2)cc1Cl	31*	5	-19	-12	15	14
Cc1nc2ccc(Br)cn2c1C(=O)N/N=C\c1ccccc1Cl	-14	5	18	6	1	-8
CCc1cccc(CC)c1N1C(=O)C2=C(SCCCS2)C1=O	12	11	-9	-13	34*	7
CCOC(=O)C1(CCOc2ccccc2)CCN(Cc2ccc(OC)c(O)c2)CC1	9	-24	-30	-10	7	-7
CCCCNc1c(-c2ccc(-c3ccc(OC)cc3)c(OC)c2)nc2ccccn12	19	-5	-29	-16	12	36*
COc1ccc([N+](=O)[O-])cc1NC1CCN(C(=O)c2cccs2)CC1	3	0	5	18*	3	-3
COc1ccc(CC2S/C(=N/N=C/c3ccccc3O)NC2=O)cc1 (stereo unspecified)	9	0	3	7	0	1
CCOc1ccc(NC(=O)CCn2c(=S)oc3ccccc32)cc1	20	-1	9	27*	1	18
C=CC(=O)N=c1sc2ccccc2n1-c1ccccc1	-4	-2	-12	-7	3	-6
CCOc1ccc(S(=O)(=O)N2CCC(C(=O)N3CCOCC3)CC2)cc1C	12	-2	-1	-3	2	-4
CCOC(=O)CN1C(=O)CSc2ccccc21	5	1	-4	8	0	33*
O=C1/C(=C\c2ccccc2)CN(C(=O)CCN2CCCCC2)C/C1=C/c1ccccc1	8	-10	-3	-10	4	20
CC[n+]1c(/C=C/N(C)c2ccccc2)n(-c2ccccc2)c2ccc(-c3nc4ccccc4s3)cc21	6	-21	-26	-16	7	58*
O=C1Nc2ccc(Cl)cc2C(C#CC2CC2)(C(F)(F)F)O1 (stereo unspecified)	4	-2	-11	-15	-2	32*
COc1cc2c(cc1OC)C(c1cc(Br)ccc1O)N(C(C)=O)CC2 (stereo unspecified)	-1	0	3	-2	1	0
COc1ccc(C(=O)/C=C/C(=O)N(CC(=O)NC2CCCCC2)Cc2cccs2)c(O)c1	19	11	-4	-18	16	34*
SMILES	CHRM5 antagonist	M5 ag	CHRM5 PAM	M4 PAM	M4 ag	CHRM4 antagonist
Cc1ccc(NC(=S)NC(NC(=O)c2ccccc2)C(Cl)(Cl)Cl)c(C)c1 (stereo unspecified)	13	6	-17	12	8	-24
CC/C(CC(C)(C)c1ccccc1)=N\O	0	-2	3	-5	0	7
CCCCCN1CC(=O)N2[C@@H](Cc3c([nH]c4ccccc34)C2(C)C)C1=O	-15	0	10	4	7	-5
CCS(=O)(=O)N1CCC(NC(C)=O)(c2ccccc2)CC1	2	-2	-4	-2	0	9
COc1ccc(S(N)(=O)=O)cc1C(N)=O	-2	0	1	17	1	-1
CC(C)n1cc(C(=O)c2ccccc2O)cc(C#N)c1=O	-1	4	7	13	4	-7
CC(=O)N1c2ccc(F)c(F)c2C[C@H]1C	7	1	10	9	1	-2
COc1cc(C)nc(N(C)C(C)=O)n1	7	-1	-8	3	0	-4
Cn1nccc1NS(=O)(=O)c1ccc(NC(=O)C(F)(F)F)cc1	2	-4	-1	-2	1	0
COc1ccc(Nc2nc(Nc3ccc(OC)cc3)nc(-n3[nH]c(=O)c(C)c3C)n2)cc1	31*	-3	-17	-9	10	28*
COC(=O)[C@]12CCCCC=C1N(CCc1ccc(OC)c(OC)c1)C(=O)[C@H](CC(=O)NCc1cccc(C(F)(F)F)c1)C2	6	4	-14	-2	27	-6
COc1ccc(Nc2nc(-c3ccc4c(c3)NC(=O)CO4)cs2)cc1	-15	-2	12	22*	1	-4
CNCCCC1Sc2ccccc2Oc2ccccc21 (stereo unspecified)	13	-14	-36	-11	4	8
O=C(Nc1ccc(O)c(-c2nc3ccccc3s2)c1)C1=COCCO1	23	-4	-20	-41	2	79*
Cc1nc(S(=O)(=O)N2CCN(C3c4ccccc4-c4ccccc43)CC2)cn1C	-11	-6	4	-4	6	-12
CCc1nnc(NC(=O)c2cc(-c3ccco3)nc3ccccc23)s1	-5	1	14	4	1	-8

Screening data from PubChem BioAssay.
